Measurements: ChEMBL document CHEMBL1144837, “Antimitotic and antiproliferative activities of chalcones: forward structure-activity relationship” (J Med Chem, 2008)

Experiments:
[1] = test system: K562; experiment: Cell cycle arrest in human K562 cells assessed as accumulation at G2/M phase at 10 uM after 24 hrs by flow cytometry; format: functional
Outline: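 K562 cells exposed 24 h at 10 µM, then stained with propidium iodide at 4 °C overnight and analysed by flow cytometry. After doublets and aggregates were excluded on an FL2-area/FL2-width plot, cells were assigned to G0/G1, S and G2/M, and the G2/M fraction was scored.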

[2] = test system: K562; experiment: Cytotoxicity against human K562 cells after 24 hrs by MTT assay; format: functional, cell-based; conditions: K562, 24 h
Outline: (§1)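 MTT viability assay: exponentially growing cells were seeded at 3 × 10^3 cells/well and held 24 h before drug addition. Formazan was dissolved in isopropanol and read by absorbance relative to untreated wells. IC50 is the concentration giving 50% growth loss against a control-cell standard curve after 24 h incubation. Run in triplicate, at least three separate experiments.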

[3] = test system: HCT-116; experiment: Cytotoxicity against human HCT116 cells after 24 hrs by MTT assay; format: functional, cell-based; conditions: HCT-116, 24 h; outline: as §1
[4] = Cytotoxicity against human HNO150 cells after 24 hrs by MTT assay; format: functional, cell-based; conditions: HNO150, 24 h; outline: as §1
[5] = test system: CCRF-CEM; experiment: Cytotoxicity against human CEM cells after 24 hrs by MTT assay; format: functional, cell-based; outline: as §1
[6] = test system: SW48; experiment: Cytotoxicity against human SW48 cells after 24 hrs by MTT assay; format: functional, cell-based; conditions: SW48, 24 h; outline: as §1
[7] = test system: MCF7; experiment: Cytotoxicity against human MCF7 cells after 24 hrs by MTT assay; format: functional, cell-based; conditions: MCF7, 24 h; outline: as §1
[8] = test system: N2a; experiment: Cytotoxicity against mouse N2A cells after 24 hrs by MTT assay; format: functional, cell-based; outline: as §1
[9] = test system: NIH3T3; experiment: Cytotoxicity against mouse NIH3T3 cells after 24 hrs by MTT assay; format: functional, cell-based; conditions: NIH3T3, 24 h; outline: as §1
[10] = Cytotoxicity against human Messa cells after 24 hrs by MTT assay; format: functional, cell-based; conditions: MES-SA; outline: as §1
[11] = test system: L1210; experiment: Cytotoxicity against mouse L1210 cells after 24 hrs by MTT assay; format: functional, cell-based; conditions: L1210, 24 h; outline: as §1
[12] = test system: RL; experiment: Cytotoxicity against human RL cells after 24 hrs by MTT assay; format: functional, cell-based; outline: as §1

Structure (SMILES)	Activity [1]	further results
COc1ccc(/C=C/C(=O)c2ccc(OC)cc2OC)c(OC)c1	25%	–
O=C(/C=C/c1c(Cl)cccc1Cl)c1ccccc1	28%	–
COc1ccc(C(=O)/C=C/c2ccccc2Cl)c(OC)c1	42%	–
COc1cc(O)c(C(=O)/C=C/c2ccccc2Cl)c(OC)c1	43%	–
COc1cc(O)c(C(=O)/C=C/c2ccccc2OC)c(OC)c1	41%	–
CCOc1cc(OCC)c(/C=C/C(=O)c2c(OCC)cc(OCC)cc2OCC)c(OCC)c1	18%	–
COc1ccc(C(=O)/C=C/c2cc(OC)c(OC)cc2OC)c(O)c1	15%	–
COc1ccc(C(=O)/C=C/c2c(Cl)cccc2OC)c(O)c1	45%	–
COc1ccc(/C=C/C(=O)c2c(OC)cccc2OC)c(OC)c1	22%	–
CCOc1cccc(OCC)c1C(=O)/C=C/c1c(OC)cc(OC)cc1OC	10%	–
COc1cccc(OC)c1C(=O)/C=C/c1c(C)cc(C)cc1C	23%	–
COc1cccc(OC)c1C(=O)/C=C/c1c(OC)c(F)c(OC)c(F)c1OC	46%	–
COc1cccc(OC)c1C(=O)/C=C/c1cccc(F)c1	27%	–
COc1cccc(OC)c1C(=O)/C=C/c1cccc(Cl)c1	19%	–
COc1ccc(C(=O)/C=C/c2c(OC)cc(OC)cc2OC)c(O)c1	19%	–
COc1cccc(/C=C/C(=O)c2c(OC)cccc2OC)c1	29%	–
COc1cc(O)c(C(=O)/C=C/c2c(Cl)cccc2Cl)c(OC)c1	26%	–
COc1cc(OC)c(C(=O)/C=C/c2c(OC)cccc2OC)c(OC)c1	64%	–
COc1ccc(/C=C/C(=O)c2c(OC)cc(OC)cc2OC)c(OC)c1	15%	–
COc1ccc(C(=O)/C=C/c2cccc(F)c2)c(OC)c1	32%	–

Structure (SMILES)	Activity [1]	further results
COc1cc(OC)c(/C=C/C(=O)c2c(OC)cccc2OC)c(OC)c1	84%	IC50 [2]: 50 µM; IC50 [3]: 0.45 µM; IC50 [4]: 1.3 µM; IC50 [5]: 0.65 µM; IC50 [6]: 0.25 µM; IC50 [7]: 60 µM; IC50 [8]: 2.2 µM; IC50 [9]: 30 µM; IC50 [10]: 1 µM; IC50 [11]: 7 µM; IC50 [12]: 0.8 µM
COc1cccc(OC)c1C(=O)/C=C/c1c(Cl)cccc1Cl	39%	–
COc1ccc(C(=O)/C=C/c2cccc(F)c2)c(O)c1	40%	–
COc1cccc(OC)c1C(=O)/C=C/c1ccc(C(F)(F)F)cc1	23%	–
COc1cccc(OC)c1C(=O)/C=C/c1ccccc1Cl	23%	–
COc1cccc(/C=C/C(=O)c2ccc(OC)cc2O)c1	26%	–
COc1ccc(C(=O)/C=C/c2cc(OC)ccc2OC)c(O)c1	32%	–
COc1ccc(C(=O)/C=C/c2ccc(OC)cc2OC)c(O)c1	18%	–
COc1cc(O)c(C(=O)/C=C/c2cccc(F)c2)c(OC)c1	48%	–
COc1cc(O)c(C(=O)/C=C/c2c(OC)cccc2OC)c(OC)c1	12%	–
COc1cccc(OC)c1/C=C/C(=O)c1c(OC)cccc1OC	78%	IC50 [2]: 80 µM; IC50 [3]: 9 µM; IC50 [4]: 62 µM; IC50 [5]: 6 µM; IC50 [6]: 10 µM; IC50 [7]: 75 µM; IC50 [8]: 55 µM; IC50 [9]: 60 µM; IC50 [10]: 10 µM; IC50 [11]: 34 µM; IC50 [12]: 40 µM
COc1ccc(C(=O)/C=C/c2cccc(OC)c2OC)c(O)c1	22%	–
COc1ccc(C(=O)/C=C/c2cc(OC)c(OC)c(OC)c2)c(O)c1	20%	–
COc1cc(OC)c(/C=C/C(=O)c2c(OC)cc(N)cc2OC)c(OC)c1	74%	–
COc1cccc(OC)c1/C=C/C(=O)c1ccccc1	34%	–
COc1ccc(C(=O)/C=C/c2ccc(OC)c(OC)c2)c(O)c1	18%	–
COc1cc(/C=C/C(=O)c2c(OC)cccc2OC)cc(OC)c1OC	25%	–
COc1ccc(/C=C/C(=O)c2c(OC)cccc2OC)c(OC)c1OC	19%	–
COc1cc(OC)c(OC)cc1/C=C/C(=O)c1c(OC)cccc1OC	49%	–
COc1ccc(C(=O)/C=C/c2c(OC)cccc2OC)c(O)c1	18%	–

Structure (SMILES)	Activity [1]	further results
COc1cccc(OC)c1C(=O)/C=C/c1ccccc1	45%	–
COc1cc(/C=C/C(=O)c2c(O)cc(OC)cc2OC)cc(OC)c1	11%	–
COc1ccc(C(=O)/C=C/c2ccccc2Cl)c(O)c1	67%	–
COc1ccc(C(=O)/C=C/c2ccc(OC)c(OC)c2OC)c(O)c1	20%	–
CCOc1ccc(/C=C/C(=O)c2c(OCC)cccc2OCC)c(OCC)c1	11%	–
COc1ccc(C(=O)/C=C/c2c(F)cccc2Cl)c(O)c1	19%	–
COc1cccc(/C=C/C(=O)c2c(O)cc(OC)cc2OC)c1	52%	–
COc1ccc(C(=O)/C=C/c2ccc(Cl)cc2)c(O)c1	10%	–
COc1cc(O)c(C(=O)/C=C/c2ccc3c(c2)OCO3)c(OC)c1	13%	–
CCOc1cc(OCC)c(/C=C/C(=O)c2c(OC)cccc2OC)c(OCC)c1	12%	–
COc1cccc(OC)c1C(=O)/C=C/c1ccccc1F	38%	–
COc1cc(/C=C/C(=O)c2ccc(OC)cc2O)cc(OC)c1	40%	–
CCOc1cccc(OCC)c1C(=O)/C=C/c1c(OC)cccc1OC	14%	–
COc1cc(OC)c(/C=C/C(=O)c2c(OC)cc(OC)cc2OC)c(OC)c1	86%	IC50 [2]: 50 µM; IC50 [3]: 1 µM; IC50 [4]: 10 µM; IC50 [5]: 1.9 µM; IC50 [6]: 0.8 µM; IC50 [7]: 52 µM; IC50 [8]: 4 µM; IC50 [9]: 30 µM; IC50 [10]: 2.2 µM; IC50 [11]: 8.5 µM; IC50 [12]: 0.9 µM
COc1ccccc1/C=C/C(=O)c1c(OC)cccc1OC	18%	–
COc1cc(OC)c(/C=C/C(=O)c2ccc(Cl)c(Cl)c2)c(OC)c1	30%	–
COc1ccc(C(=O)/C=C/c2c(OC)cc(OC)cc2OC)c(OC)c1 (stereo in doubt; 3)	86%	–
COc1ccc(C(=O)/C=C/c2c(OC)cc(OC)cc2OC)c(OC)c1 (stereo in doubt; 52)	72%	–
COc1cc(O)c(C(=O)/C=C/c2ccccc2)c(OC)c1 [FLAVOKAWAIN B]	28%	–
CC[C@]1(O)C[C@H]2CN(CCc3c([nH]c4ccccc34)[C@@](C(=O)OC)(c3cc4c(cc3OC)N(C=O)[C@H]3[C@@](O)(C(=O)OC)[C@H](OC(C)=O)[C@]5(CC)C=CCN6CC[C@]43[C@@H]65)C2)C1 [VINCRISTINE]	72%	–
